{"data": "Measured values from different studies", "KEAP1": "Kelch-like ECH-associated protein 1 (KEAP1, Homo sapiens, UniProt Q14145)", "NR4A1": "Nuclear receptor subfamily 4immunitygroup A member 1 (NR4A1, Homo sapiens, UniProt P22736)", "folP": "Dihydropteroate synthase (folP, Bacteria, UniProt P0AC13)", "note": "Lines come from different studies, so protocols differ."}
{"Compound": "N=C(N)NCCCC(=O)O", "target": "Alkaline phosphatase, tissue-nonspecific isozyme (ALPL, Homo sapiens, UniProt P05186)", "test": "binding, ITC", "quantity": "Kd", "value": "2 µM"}
{"Compound": "C=CS(=O)(=O)c1ccc(Nc2nc(OCC3CCCCC3)c3nc[nH]c3n2)cc1", "target": "KEAP1", "test": "binding, SPR", "quantity": "Kd", "value": "0.2 µM"}
{"Compound": "O=C(O)/C=C/c1ccc(O)c(O)c1", "target": "KEAP1", "test": "binding, SPR", "quantity": "Kd", "value": "4.9 µM"}
{"Compound": "CCCCCCCCC(=O)c1cc(O)c(O)c(O)c1", "target": "NR4A1", "test": "binding, ITC", "quantity": "Kd", "value": "3.7 µM"}
{"Compound": "COc1cccc2c1C(=O)c1c(O)c3c(c(O)c1C2=O)C[C@@](O)(C(=O)CO)C[C@@H]3O[C@H]1C[C@H](N)[C@H](O)[C@H](C)O1", "target": "Solute carrier organic anion transporter family member 1B3 (SLCO1B3, Homo sapiens, UniProt Q9NPD5)", "test": "transporter uptake, inhibitor, radiometric", "conditions": "2 min", "quantity": "IC50", "value": "7.7 µM"}
{"Compound": "OC[C@H]1OC(O)[C@H](O)[C@@H](O)[C@@H]1O (some centres unmarked)", "target": "ATP-dependent RNA helicase DDX18 (Homo sapiens, UniProt Q9NVP1)", "test": "binding, MST", "quantity": "Kd", "value": "77.2 µM"}
{"Compound": "CCOC(=O)C(C)c1n[nH]c2nc(N)[nH]c(=O)c2c1=O (centres unmarked)", "target": "folP", "test": "binding, SPR", "quantity": "Kd", "value": "0.199 µM"}
{"Compound": "NC(=O)c1ncn([C@@H]2O[C@H](CO)[C@@H](O)[C@H]2O)n1", "target": "5'-AMP-activated protein kinase catalytic subunit alpha-1 (PRKAA1, Homo sapiens, UniProt Q13131)", "test": "binding, SPR", "quantity": "Kd", "value": "6.75 µM"}
{"Compound": "COc1cccc2c(Nc3ccc4[nH]c(C(=O)N/N=C/c5ccc(SC)cc5)cc4c3)cc(C)nc12", "target": "NR4A1", "test": "binding, ITC", "quantity": "Kd", "value": "2.3 µM"}
{"Compound": "CC(=O)OCc1nn(C)c2nc(N)[nH]c(=O)c2c1=O", "target": "folP", "test": "binding, SPR", "quantity": "Kd", "value": "0.0148 µM"}
{"Compound": "CN(Cc1cnc2nc(N)nc(N)c2n1)c1ccc(C(=O)N[C@@H](CCC(=O)O)C(=O)O)cc1", "target": "Solute carrier organic anion transporter family member 1B3 (SLCO1B3, Homo sapiens, UniProt Q9NPD5, M233I)", "test": "transporter uptake, inhibitor, radiometric", "conditions": "2 min", "quantity": "IC50", "value": "> 100 µM"}
